{
  "source": "ChEMBL document CHEMBL4680257",
  "about": "“Discovery of novel NF-кB inhibitor based on scaffold hopping: 1,4,5,6,7,8-hexahydropyrido[4,3-d]pyrimidine” (Eur J Med Chem, 2020)",
  "key": {"HepG2 [1]": {"tested_on": "HepG2", "experiment": "Induction of apoptosis in human HepG2 cells assessed as late apoptotic cells at 1 uM incubated for 24 hrs by annexin V-FITC and PI staining based flow cytometry analysis (reference value: 4.8 %)", "assay_type": "functional", "method_in_brief": "(§1)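 Cells seeded at 2×10^5 per well and treated 24 h with 1.0, 2.0 or 4.0 µM, or DMSO. Harvested, washed twice in cold PBS, resuspended at 1×10^5 cells/mL in buffer. Stained with Annexin V-FITC plus propidium iodide for 15 min at room temperature in the dark, then analysed by flow cytometry.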"}, "[2]": {"experiment": "Cytotoxicity against human HHL-5 cells assessed as reduction in cell viability incubated for 24 hrs by MTT assay", "assay_type": "cell-based", "conditions": "HHL-5, 24 h", "method_in_brief": "(§2)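 Cells kept at 37 °C in 5% CO₂. HepG2 grown in DMEM with 10% serum; HHL-5, LO2 and SMMC-7721 in 1640 medium with 10% serum. Seeded, grown 24 h, then exposed 24 h to 10, 5, 2.5, 1.25, 0.625 and 0.3125 µg/mL. MTT (5 mg/mL) added for 4 h at 37 °C; formazan dissolved in DMSO, OD read at 570 nm. IC50 averaged from three replicates.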"}, "HepG2 [3]": {"tested_on": "HepG2", "experiment": "Induction of apoptosis in human HepG2 cells assessed as increase in Caspase-3 expression incubated for 24 hrs by Western blot analysis", "assay_type": "functional, cell-based", "conditions": "dose 1-4 µM", "method_in_brief": "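HepG2 exposed to 1.0, 2.0 or 4.0 µM for 24 h. Lysates separated by electrophoresis and blotted onto nitrocellulose. Probed overnight at 4 °C with anti-Bcl-2, anti-BAX or anti-cleaved caspase-3, then 2 h at room temperature with anti-mouse/rabbit IgG. ECL detection, GAPDH as loading control; quantified from more than three separate experiments.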"}, "HepG2 [4]": {"tested_on": "HepG2", "experiment": "Induction of apoptosis in human HepG2 cells assessed as necrotic cells at 1 uM incubated for 24 hrs by annexin V-FITC and PI staining based flow cytometry analysis (reference value: 0.8 %)", "assay_type": "functional", "method_in_brief": "as §1"}, "RAW264.7 [5]": {"tested_on": "RAW264.7", "experiment": "Inhibition of NF-kappaB in mouse RAW264.7 cells assessed as reduction in LPS-induced p65 phosphorylation incubated for 1 hr followed by LPS stimulation and measured after 30 mins by Western blot analysis", "assay_type": "cell-based", "conditions": "dose 1-4 µM", "method_in_brief": "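RAW264.7 incubated 1 h with compound (1.0, 2.0, 4.0 µM), then LPS 1.0 µg/mL for 30 min before extraction. Lysates blotted to nitrocellulose and probed overnight at 4 °C for total and phospho forms of p65, IκBα, Akt, ERK1/2, JNK and p38; secondary antibody 2 h at room temperature. ECL detection, normalized to GAPDH, mean ± SD of triplicate tests.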"}, "SMMC-7721 [6]": {"tested_on": "SMMC-7721", "experiment": "Induction of apoptosis in human SMMC-7721 cells assessed as late apoptotic cells at 4 uM incubated for 24 hrs by annexin V-FITC and PI staining based flow cytometry analysis (reference value: 5.4 %)", "assay_type": "functional", "method_in_brief": "as §1"}, "RAW264.7 [7]": {"tested_on": "RAW264.7", "experiment": "Cytotoxicity against mouse RAW264.7 cells assessed as reduction in cell viability at 5 uM incubated for 24 hrs by MTT assay", "assay_type": "cell-based", "conditions": "raw264.7, 24 h"}, "RAW264.7 [8]": {"tested_on": "RAW264.7", "experiment": "Antiinflammatory activity against mouse RAW264.7 cells assessed as LPS-induced TNF-alpha at 5 uM pretreated for 2 hrs followed by LPS stimulation and measured after 22 hrs by ELISA (reference value: 0 %)", "assay_type": "functional", "conditions": "time 24 hrs"}, "HepG2 [9]": {"tested_on": "HepG2", "experiment": "Induction of apoptosis in human HepG2 cells incubated for 24 hrs by annexin V-FITC and PI staining based flow cytometry analysis", "assay_type": "functional, cell-based", "conditions": "dose 1-4 µM", "method_in_brief": "as §1"}, "SMMC-7721 [10]": {"tested_on": "SMMC-7721", "experiment": "Induction of apoptosis in human SMMC-7721 cells assessed as early apoptotic cells at 4 uM incubated for 24 hrs by annexin V-FITC and PI staining based flow cytometry analysis (reference value: 0.3 %)", "assay_type": "functional", "method_in_brief": "as §1"}, "HepG2 [11]": {"tested_on": "HepG2", "experiment": "Induction of apoptosis in human HepG2 cells assessed as viable cells at 1 uM incubated for 24 hrs by annexin V-FITC and PI staining based flow cytometry analysis (reference value: 94.2 %)", "assay_type": "functional", "conditions": "read-out: Activity", "method_in_brief": "as §1"}, "SMMC-7721 [12]": {"tested_on": "SMMC-7721", "experiment": "Cytotoxicity against human SMMC-7721 cells assessed as reduction in cell viability incubated for 24 hrs by MTT assay", "assay_type": "functional, cell-based", "conditions": "SMMC-7721, 24 h", "method_in_brief": "as §2"}, "L02": {"tested_on": "L02", "experiment": "Cytotoxicity against human L02 cells assessed as reduction in cell viability incubated for 24 hrs by MTT assay", "assay_type": "cell-based", "conditions": "L02, 24 h", "method_in_brief": "as §2"}, "RAW264.7 [13]": {"tested_on": "RAW264.7", "experiment": "Inhibition of NF-kappaB in mouse RAW264.7 cells assessed as reduction in LPS-induced p65 nuclear translocation at 4 uM pretreated with LPS for 15 mins followed by compound addition and measured after 2 hrs by DAPI staining based fluorescence microscopy", "assay_type": "cell-based", "conditions": "time 135.0 min", "method_in_brief": "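RAW264.7 exposed to LPS (1 µg/mL) for 15 min, then 4.0 µM compound for 2 h. Fixed at room temperature and blocked with 3% BSA. Anti-p65 (1:200) overnight at 4 °C, then secondary (1:200) for 30 min at room temperature. Nuclei stained with DAPI for 15 min; imaged on a high-content fluorescence system. Repeated three times.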"}, "SMMC-7721 [14]": {"tested_on": "SMMC-7721", "experiment": "Induction of apoptosis in human SMMC-7721 cells assessed as necrotic cells at 1 uM incubated for 24 hrs by annexin V-FITC and PI staining based flow cytometry analysis (reference value: 1 %)", "assay_type": "functional", "method_in_brief": "as §1"}, "HepG2 [15]": {"tested_on": "HepG2", "experiment": "Cytotoxicity against human HepG2 cells assessed as reduction in cell viability incubated for 24 hrs by MTT assay", "assay_type": "functional, cell-based", "conditions": "HepG2, 24 h", "method_in_brief": "as §2"}},
  "note": "The source made the active and inactive calls. The rule behind the calls is not given here.",
  "data": [
    {"smiles": "Cl.NC1=NC(c2cccc(F)c2)C2=C(N1)/C(=C/c1cccc(F)c1)CN(S(=O)(=O)c1ccc(C(F)(F)F)cc1)C2", "note": "(stereo unspecified)", "values": [
      {"measurement": "Activity", "setting": "HepG2 [1]", "value": 10.5, "unit": "%"},
      {"measurement": "IC50", "setting": "[2]", "value": 28.8, "unit": "µM"},
      {"measurement": "Activity", "setting": "HepG2 [3]", "value": "Dose-dependent effect"},
      {"measurement": "Activity", "setting": "HepG2 [4]", "value": 0.8, "unit": "%"},
      {"measurement": "inhibition", "setting": "RAW264.7 [5]", "value": "Dose-dependent effect"},
      {"measurement": "Activity", "setting": "SMMC-7721 [6]", "value": 9.2, "unit": "%"},
      {"measurement": "Activity", "setting": "RAW264.7 [7]", "value": "Non-Toxic"},
      {"measurement": "inhibition at 5 µM", "setting": "RAW264.7 [8]", "value": 88.5, "unit": "%"},
      {"measurement": "Activity", "setting": "HepG2 [9]", "value": "Dose-dependent effect"},
      {"measurement": "Activity", "setting": "SMMC-7721 [10]", "value": 11.4, "unit": "%"},
      {"measurement": "viability at 1 µM", "setting": "HepG2 [11]", "value": 35.3, "unit": "%"},
      {"measurement": "IC50", "setting": "SMMC-7721 [12]", "value": 2.4, "unit": "µM"},
      {"measurement": "IC50", "setting": "L02", "value": 35.2, "unit": "µM"},
      {"measurement": "inhibition", "setting": "RAW264.7 [13]", "value": "Active"},
      {"measurement": "Activity", "setting": "SMMC-7721 [14]", "value": 0.7, "unit": "%"},
      {"measurement": "IC50", "setting": "HepG2 [15]", "value": 2.1, "unit": "µM"}
    ]}
  ]
}
